The text below walks through data of ChEMBL document CHEMBL2321865 (J Med Chem, 2013).

The source made the active and inactive calls.

In test [1] the target is Delta-type opioid receptor (Mus musculus, UniProt P32300). The test can be described thus: Inhibition of DOR in ICR mouse vas deferens assessed as inhibition of electrically-stimulated muscle contraction after 3 mins. The arrangement: species or system Muscle tissue. The method in brief: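 Vas deferens from male ICR mice, 25-30 g, in Mg-free Krebs at 37 °C under 95% O₂/5% CO₂. Transmural stimulation at 0.1 Hz, 2.0 ms pulses, supramaximal voltage. Cumulative curves over five to seven concentrations; inhibition read 3 min after each addition. IC₅₀ from a Hill fit, at least four assays.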

The target in a further test is Mu-type opioid receptor (Cavia porcellus, UniProt P97266). The test can be described thus: Inhibition of MOR in Hartley guinea pig ileum longitudinal muscle myenteric plexus assessed as inhibition of electrically-stimulated muscle contraction after 3 mins. It counts as tissue-based. In outline: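 Longitudinal muscle-myenteric plexus strips from male Hartley guinea pigs (150-400 g) in oxygenated Krebs at 37 °C. Stimulated at 0.1 Hz, 0.4 ms pulses, supramaximal voltage. […] IC₅₀ by Hill fit, at least four assays.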

For test [2], the target named is Delta-type opioid receptor (Rattus norvegicus, UniProt P33533). The test can be described thus: Displacement of [3H]Deltorphin from DOR in Sprague-Dawley rat brain membrane after 180 mins by scintillation counting analysis. It counts as cell membranes. In outline:
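Whole brain homogenate from male Sprague-Dawley rats, pre-incubated 30 min at 25 °C to remove endogenous opioids. Six to seven test concentrations; rapid filtration; nonlinear least-squares fit; at least two assays, each in duplicate.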

Test [3] relates to Mus musculus. The test can be described thus: Antinociceptive activity in CD1 mouse assessed as tail withdrawal latency at 3000 nmol, iv measured after 15 to 60 mins by tail flick test relative to vehicle-treated control. The test is classed as functional. In outline: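 Male CD-1 mice, lightly isoflurane-anaesthetised, given tail-vein injection at 5 mL/kg. Tail-flick latency to radiant heat focused 3-4 cm from the tail tip, cut-off 15 s. Baseline is the mean of three readings; readings at 15-180 min; expressed as %MPE. Mean ± S.E.M.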
Background: In hot-plate and tail-flick tests a longer latency is read as antinociception.

The test system of test [4] is Mus musculus. The test can be described thus: Antinociceptive activity in CD1 mouse assessed as paw licking and jumping latency at 3000 nmol, iv measured after 15 to 60 mins by hot plate test relative to vehicle-treated control. The test is classed as functional. In outline: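 Male CD-1 mice, 25-30 g, lightly isoflurane-anaesthetised, dosed into the tail vein at 5 mL/kg. Hot plate at 55.0 °C; latency to paw lick or jump, cut-off 60 s. Baseline is the mean of three readings 15 min apart; readings to 180 min. %MPE = (post-drug − baseline)/(cut-off − baseline)×100. Mean ± S.E.M.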

Test [5] deals with Mus musculus. The test can be described thus: Antinociceptive activity in CD1 mouse assessed as tail withdrawal latency at 0.6 nmol, icv measured after 15 to 30 mins by tail flick test. It counts as functional, organism-based. The method in brief:
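Male CD-1 mice given i.c.v. injection (5 µL; 2 mm caudal, 2 mm lateral to bregma, 3 mm deep) under light isoflurane. Radiant heat focused 3-4 cm from the tail tip; withdrawal latency recorded, cut-off 15 s. Baseline is the mean of three readings 15 min apart; readings at 15-120 min; %MPE.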

Test [6] deals with Mus musculus. The test can be described thus: Antinociceptive activity in CD1 mouse assessed as paw licking and jumping latency at 0.6 nmol, icv measured after 30 to 45 mins by hot plate test relative to vehicle-treated control. It counts as functional. In outline:
(§1)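 Male CD-1 mice, 25-30 g, lightly isoflurane-anaesthetised; i.c.v. injection 2 mm caudal, 2 mm lateral to bregma, 3 mm deep, 5 µL. Hot plate held at 55.0 °C; latency to paw lick or jump, cut-off 60 s. Baseline is the mean of three readings 15 min apart. Latencies taken at 15-120 min after dosing and expressed as %MPE.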

The test system of test [7] is Mus musculus. The test can be described thus: Antinociceptive activity in CD1 mouse assessed as paw licking and jumping latency at 0.6 nmol, icv measured after 15 to 30 mins by hot plate test. It counts as functional, organism-based. The method in brief: as §1

Chain of Mu-type opioid receptor (P97266 whole entry): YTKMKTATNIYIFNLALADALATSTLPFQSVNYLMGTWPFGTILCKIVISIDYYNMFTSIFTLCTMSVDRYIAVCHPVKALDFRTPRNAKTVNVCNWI
Chain of Delta-type opioid receptor (Rattus norvegicus, UniProt P33533) (P33533 whole entry): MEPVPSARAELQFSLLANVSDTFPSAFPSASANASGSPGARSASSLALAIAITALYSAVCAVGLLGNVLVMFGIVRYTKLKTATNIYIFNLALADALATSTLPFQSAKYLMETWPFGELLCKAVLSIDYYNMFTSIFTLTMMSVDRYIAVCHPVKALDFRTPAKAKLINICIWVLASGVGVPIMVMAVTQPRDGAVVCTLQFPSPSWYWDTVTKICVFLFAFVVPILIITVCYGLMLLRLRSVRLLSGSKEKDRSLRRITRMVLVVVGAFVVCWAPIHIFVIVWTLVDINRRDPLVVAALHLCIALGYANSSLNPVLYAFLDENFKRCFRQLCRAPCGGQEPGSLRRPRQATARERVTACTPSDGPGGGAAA
Chain of Delta-type opioid receptor (Mus musculus, UniProt P32300) (P32300 whole entry): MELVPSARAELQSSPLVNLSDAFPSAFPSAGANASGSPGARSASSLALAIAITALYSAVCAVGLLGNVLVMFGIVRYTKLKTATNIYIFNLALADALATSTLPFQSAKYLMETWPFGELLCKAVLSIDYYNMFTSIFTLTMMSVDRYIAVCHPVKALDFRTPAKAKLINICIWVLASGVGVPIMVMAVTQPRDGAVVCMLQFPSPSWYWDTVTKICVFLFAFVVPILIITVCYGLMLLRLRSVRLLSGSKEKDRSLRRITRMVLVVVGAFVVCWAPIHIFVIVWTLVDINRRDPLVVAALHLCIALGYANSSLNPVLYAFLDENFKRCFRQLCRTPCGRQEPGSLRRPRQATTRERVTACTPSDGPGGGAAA

`C[C@@H](NC(=O)C[C@@H](N)Cc1ccc(O)cc1)C(=O)NCC(=O)N[C@@H](Cc1ccccc1)C(=O)N[C@H](CC(=O)N[C@H](C)C(=O)NCC(=O)N[C@@H](Cc1ccccc1)C(N)=O)Cc1ccc(O)cc1`: the concentration for half-maximal inhibition (IC50) in test [1] was determined as 710 nM; on Mu-type opioid receptor, 670 nM. This compound also gave a Ki in test [2] of 480 nM.

`C[C@@H](NC(=O)[C@@H](N)Cc1ccc(O)cc1)C(=O)NCC(=O)N[C@@H](Cc1ccccc1)C(=O)NNC(=O)[C@H](Cc1ccccc1)NC(=O)CNC(=O)[C@@H](C)NC(=O)[C@@H](N)Cc1ccc(O)cc1` [BIPHALIN]: the outcome in the test on Mus musculus [3], in the test on Mus musculus [4], in the test with Mus musculus [5] and in the test on Mus musculus [7] was Active. The MPE in the test on Mus musculus [6] worked out at 100%.

In general, IC50 refers to the concentration needed to halve the response being measured. In general, Ki refers to the dissociation constant of the complex between target and ligand, obtained from inhibition or displacement.
